Calls of active or inactive are those of the source. The calls are words filed in the database; no cut-off is given here.

Assay [1] deals with Atropa belladonna. The assay is described as follows: Activity at Atropa belladonna recombinant hycosamine 6beta-hydroxylase expressed in Escherichia coli assessed as hydroxylated product formation at 0.2 mM after 1 hr by ESI-MS analysis. The method in brief: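 Ni-NTA-purified His-tagged AbH6H, E. coli-expressed. Analogue at 0.2 mM final replaced (−)-hyoscyamine in 50 mM Tris/HCl pH 7.6 with 0.4 mM FeSO4, 4 mM sodium ascorbate, 1 mM 2-oxoglutaric acid and 2 mg/mL catalase at 34 °C. The reaction was quenched with saturated Na2CO3 (pH ~9.5) and extracted with EtOAc. Conversion to products was checked by ESI-MS.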

The subject of assay [2] is Atropa belladonna. As to the kind of experiment: Inhibition of Atropa belladonna recombinant hycosamine 6beta-hydroxylase expressed in Escherichia coli using hyoscyamine as substrate assessed as inhibition of hydroxylated product formation at 0.1 mM after 1 hr by HPLC analysis. The method in brief: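 Purified AbH6H was assayed in 50 mM Tris/HCl pH 7.6 with 0.4 mM FeSO4, 4 mM ascorbate, 1 mM 2-oxoglutarate, 2 mg/mL catalase and 0.2 mM (−)-hyoscyamine, plus 0.1 mM analogue, at 34 °C. After Na2CO3 quench and EtOAc extraction, 6β-hydroxyhyoscyamine was quantified by C18 HPLC (UV 210 nm, water/H3PO4–MeOH gradient). Inhibition was scored as reduced product formation.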

Assay [3] concerns Atropa belladonna. The assay is described as follows: Activity at Atropa belladonna recombinant hycosamine 6beta-hydroxylase epoxidase activity expressed in Escherichia coli assessed as scopolamine formation at 0.2 mM after 1 hr by ESI-MS analysis. The method in brief:
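C-terminally His6-tagged A. belladonna H6H expressed in E. coli JM109 and Ni-NTA purified. Substrate (0.2 mM final) incubated at 34 °C in 50 mM Tris/HCl pH 7.6 with 0.4 mM FeSO4, 4 mM sodium ascorbate, 1 mM 2-oxoglutarate and 2 mg/mL catalase. Quenched with saturated Na2CO3 to pH ~9.5 and extracted with EtOAc. Products detected by ESI-MS.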

As to `CN1CCC(OC(=O)Cc2ccccc2)CC1`, the result in the assay with Atropa belladonna [1] was inactive. Moreover, in the assay with Atropa belladonna [2], the inhibition – broadly, the change of the read-out against control, counted positive when it falls – was “inactive”.

`C[N+]1(C)C2C[C@H](OC(=O)[C@H](CO)c3ccccc3)C[C@@H]1[C@H]1OC21` (single isomer, unassigned): in the assay with Atropa belladonna [1], the result was inactive. Moreover, the inhibition in the assay on Atropa belladonna [2] is 7%.

`O=C(Cc1ccccc1)O[C@@H]1CC2CC[C@H](C1)O2` (single isomer, unassigned): the result with Atropa belladonna [1] was inactive. For the same compound, the inhibition result with Atropa belladonna [2] was “inactive”.

Consider `CN(C)c1ccc(CC(=O)O[C@H]2C[C@H]3CC[C@@H](C2)N3C)cc1`, for which the outcome with Atropa belladonna [1] was Active.

`CN1C2CC[C@@H]1C[C@H](OC(=O)CCc1ccccc1)C2` (single isomer, unassigned): the outcome in the assay with Atropa belladonna [1] was inactive. In the assay with Atropa belladonna [2], the inhibition result was “inactive”.

In the case of `CN1[C@@H]2C=C[C@H]1C[C@@H](OC(=O)[C@H](CO)c1ccccc1)C2`, the outcome with Atropa belladonna [1] and in the assay with Atropa belladonna [3] was Active.

`CN1C2CC[C@@H]1C[C@H](OC(=O)c1ccccc1)C2` (single isomer, unassigned): in the assay on Atropa belladonna [1], the outcome was Active.

These data come from ChEMBL document CHEMBL2057189, “Functional characterization of recombinant hyoscyamine 6β-hydroxylase from Atropa belladonna” (Bioorg Med Chem, 2012).
